According to ChEMBL document CHEMBL3864187, “Discovery and Characterization of a Peptoid with Antifungal Activity against Cryptococcus neoformans” (ACS Med Chem Lett, 2016):
Converted amounts (≈) assume the structure as drawn. The source made the active and inactive calls. Where a SMILES comes first, the peptide text is derived from it. [ ]: non-standard residue; d: D form. NFurfurylGly = O=C(O)CNCc1ccco1; Gly(N(CH2)3NH2) = NCCCNCC(=O)O; Nphe = O=C(O)CNCc1ccccc1

What was measured:
[1] = Antifungal activity against Cryptococcus neoformans serotype A H99S assessed as inhibition of colony growth measured after 72 hrs by PrestoBlue staining based broth dilution method; format: functional; settings: for MIC: Cryptococcus neoformans var. grubii H99S
Outline: (§1)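 Standard broth dilution of the synthesized, HPLC-purified peptoid against C. neoformans in a triplicate-sample format with 72 h incubation; MIC is the lowest concentration that inhibits growth.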

[2] = Metabolic stability in human serum assessed as compound degradation at 0.1 mg/mL measured after 48 hrs by RP-HPLC analysis; format: ADME
[3] = Cytotoxicity against human HepG2 cells measured after 48 hrs by MTT assay; format: toxicity, cell-based
Outline: (§2)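 Cells were exposed to peptoid across 800 to 3.1 μg/mL. IC50 is defined as the concentration giving 50% growth inhibition. Cytotoxicity was also scored at 6.3 μg/mL within this range.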

[4] = Cytotoxicity against human HepG2 cells at 6.3 ug/ml measured after 48 hrs by MTT assay; format: toxicity, cell-based; settings: hepg2, 48 h; outline: as §2
[5] = Cytotoxicity against human HPL1A cells at 6.3 ug/ml measured after 48 hrs by MTT assay; format: toxicity, cell-based; outline: as §2
[6] = Antifungal activity against Cryptococcus neoformans serotype D ATCC 24067 after 72 hrs by PrestoBlue staining based broth dilution method; format: functional, Cryptococcus deneoformans; outline: as §1
[7] = Selectivity index, ratio of IC50 for human HepG2 cells to MIC for Cryptococcus neoformans serotype A H99S
Outline: (§3)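 Mammalian toxicity tested at 800 to 3.1 μg/mL. IC50 (50% growth inhibition) was measured in NIH/3T3, HepG2 and HPL1A cells, and HC10 (10% lysis) in human erythrocytes. Each value was divided by the broth-dilution MIC against H99S.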

[8] = Cytotoxicity against human HPL1A cells measured after 48 hrs by MTT assay; format: toxicity, cell-based; outline: as §2
[9] = Hemolytic activity against human erythrocytes at 6.3 ug/ml measured after 1 hr by spectrophotometric method; format: cell-based; settings: erythrocyte
Outline: (§4)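 Human erythrocytes were exposed to peptoid across 800 to 3.1 μg/mL. HC10 is defined as the concentration lysing 10% of erythrocytes. Lysis was also scored at 6.3 μg/mL.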

Cryptococcus neoformans [10] = assay: Fungicidal activity against Cryptococcus neoformans serotype A H99S at =>6.3 ug/mL measured after 72 hrs by broth dilution method; format: functional; settings: Cryptococcus neoformans var. grubii H99S
Outline: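 Broth MIC assay over a range of peptoid concentrations with 72 h incubation. Triplicate wells are pooled, washed with PBS to remove drug and spotted onto YPD agar. Fungicidal activity means no colony regrowth; recovery of colonies means fungistatic only.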

[11] = Selectivity index, ratio of HC10 for human erythrocytes to MIC for Cryptococcus neoformans serotype A H99S; outline: as §3
[12] = Antifungal activity against Cryptococcus neoformans serotype D clinical isolate AD 12-30 after 72 hrs by PrestoBlue staining based broth dilution method; format: functional, Cryptococcus deneoformans
Outline: (§5)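 Standard broth dilution MIC assay run in triplicate samples with 72 h incubation. The MIC is the lowest concentration inhibiting growth. An IC50 (50% inhibitory concentration) is also derived from the same assay.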

[13] = Selectivity index, ratio of IC50 for mouse NIH/3T3 cells to MIC for Cryptococcus neoformans serotype A H99S; outline: as §3
[14] = Cytotoxicity against mouse NIH/3T3 cells measured after 48 hrs by MTT assay; format: toxicity, NIH3T3; outline: as §2
[15] = Antifungal activity against Cryptococcus neoformans serotype D clinical isolate AD 12-27 after 72 hrs by PrestoBlue staining based broth dilution method; format: functional, Cryptococcus deneoformans; outline: as §5
Mus musculus = organism: Mus musculus; assay: Cytotoxicity against mouse NIH/3T3 cells at 6.3 ug/ml measured after 48 hrs by MTT assay; format: toxicity, cell-based; settings: nih3t3, 48 h; outline: as §2
[16] = Cytotoxicity against human erythrocytes assessed as hemolysis measured after 1 hr by spectrophotometric method; format: toxicity, cell-based; settings: erythrocyte; outline: as §4
Cryptococcus neoformans [17] = assay: Antifungal activity against Cryptococcus neoformans serotype A clinical isolate B24 after 72 hrs by PrestoBlue staining based broth dilution method; format: functional; settings: isolate B24, 72 h; outline: as §5
Cryptococcus neoformans [18] = assay: Antifungal activity against Cryptococcus neoformans serotype A clinical isolate B18 after 72 hrs by PrestoBlue staining based broth dilution method; format: functional; settings: isolate B18, 72 h; outline: as §5
[19] = Selectivity index, ratio of IC50 for human HPL1A cells to MIC for Cryptococcus neoformans serotype A H99S; outline: as §3

NCCCN(CC(=O)N(CC(=O)N(CC(N)=O)Cc1ccco1)Cc1ccccc1)C(=O)CN(Cc1ccccc1)C(=O)CNCc1ccccc1 (H-[Nphe][Nphe][Gly(N(CH2)3NH2)][Nphe][NFurfurylGly]-NH2)
MIC [1]: > 200 µg/mL

CCCCCCCCCCCCCNCC(=O)N(CCCCN)CC(=O)N(CC(N)=O)Cc1ccco1
Stability [2]: Stable
IC50 at 48 h [3]: 43.6 to 56.2 µg/mL (≈ 83.6 to 108 µM)
Activity [4]: Non-Toxic
Activity [5]: Non-Toxic
IC50 [6]: 3.9 µg/mL (≈ 7.47 µM)
MIC ([6]; Cryptococcus deneoformans): 6.3 µg/mL (≈ 12.1 µM)
Selectivity Index [7]: 9
IC50 at 48 h [8]: 36.3 µg/mL (≈ 69.6 µM)
Activity [9]: Non-Toxic
Activity (Cryptococcus neoformans [10]): Active
Selectivity Index [11]: 11
IC50 [12]: 6.9 µg/mL (≈ 13.2 µM)
MIC ([12]; Cryptococcus deneoformans): 25 µg/mL (≈ 47.9 µM)
Selectivity Index [13]: 8
IC50 at 48 h [14]: 48.6 to 50.3 µg/mL (≈ 93.1 to 96.4 µM)
IC50 [15]: 4 µg/mL (≈ 7.67 µM)
MIC ([15]; Cryptococcus deneoformans): 25 µg/mL (≈ 47.9 µM)
Activity (Mus musculus): Non-Toxic
HC10 [16]: 68.7 µg/mL
IC50 (Cryptococcus neoformans [17]): 10.7 µg/mL (≈ 20.5 µM)
MIC (Cryptococcus neoformans [17]): 12.5 µg/mL (≈ 24 µM)
IC50 [1]: 0.68 µg/mL (≈ 1.3 µM)
MIC [1]: 6.3 µg/mL (≈ 12.1 µM)
IC50 (Cryptococcus neoformans [18]): 12.2 µg/mL (≈ 23.4 µM)
MIC (Cryptococcus neoformans [18]): 25 µg/mL (≈ 47.9 µM)
Selectivity Index [19]: 6
